# This is a sample that favours compounds with a hit; in the whole collection about 3.7% have one here.
# PKD1 inh: inhibitors of human PKD1 kinase, biochemical, fluorescence polarization; Serine/threonine-protein kinase D1 (Homo sapiens), Q15139; PKD1 kinase fluorescence polarization assay; inhibition, % (no concentration beside the values); 200,000 compounds, 0.056% hits; AID 797, 2007; in the data active = inhibition above about 50%
# ROMK primary: ROMK potassium channel modulators, primary screen, cell-based, thallium flux, MLSMR library; ATP-sensitive inward rectifier potassium channel 1 (Homo sapiens), P48048; AID 1918, 2009; Tet-inducible ROMK, thallium flux fluorescence; actives lie on both sides; 130,000 compounds, 2% hits; B-score at 10 µM;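 active = signal ratio slope over the read window, or its plate-corrected B-score, at least 3 SD from the plate mean, either direction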;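 note: B-score of the F/F0 ratio slope over 7 to 12 s after thallium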
# Cl transport mod: KCC2 cotransporter modulators, thallium flux, primary screen, cell-based, HEK293 KCC2, FluoZin-2 fluorescence, MLSMR; Solute carrier family 12 member 5 (Homo sapiens), Q9H2X9; KCC2 cells, thallium flux FluoZin-2 fluorescence; B-score of Tl+ flux slope (higher = more flux/activation; lower = inhibition) at 10 µM; 190,000 compounds, 2.2% hits;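 active = thallium flux slope and its plate-corrected score both differing from the plate sample mean at a set confidence after two filtering rounds, in either direction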;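 note: slope of fluorescence scaled to starting intensity during 10 to 20 s after thallium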
# Arbovirus inh: antivirals against arbovirus infection, primary screen, cell-based, full library, 10K replicate subset | arbovirus infection cell-based antiviral screen | inhibition, % at 10 µM | 200,000 compounds, 0.37% hits | AID 1251, 2008; in the data active = inhibition above about 30%
# m-calpain inh: inhibitors of pig calpain II, primary screen, biochemical, fluorogenic peptide substrate, 1536-well; AID 1236, 2008; purified calpain II, 30 min; 220,000 compounds, 0.37% hits; inhibition, % at 16 µM;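 active = inhibition above about 50%, limit read from the data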
# Mdm2 ligase inh: MDM2-luciferase reporter signal enhancers, primary screen, MDM2 E3 ligase inhibitor project, cell-based, luminescence, 1536-well | E3 ubiquitin-protein ligase Mdm2 (Homo sapiens), Q00987 | cell-based MDM2 ubiquitination luciferase reporter, 2 h; 0 = plate control, 100 = twice control, blank-subtracted | signal enhancement, % at 5 µM | 210,000 compounds, 0.11% hits | AID 1230, 2008;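 active = signal enhancement of 30% or more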;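 note: luminescence tracks abundance of the self-degrading MDM2-luciferase fusion protein; higher signal means inhibition of MDM2 E3 ligase activity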
# Target sequence (Q00987 whole entry, looked up, the tested form may be a part): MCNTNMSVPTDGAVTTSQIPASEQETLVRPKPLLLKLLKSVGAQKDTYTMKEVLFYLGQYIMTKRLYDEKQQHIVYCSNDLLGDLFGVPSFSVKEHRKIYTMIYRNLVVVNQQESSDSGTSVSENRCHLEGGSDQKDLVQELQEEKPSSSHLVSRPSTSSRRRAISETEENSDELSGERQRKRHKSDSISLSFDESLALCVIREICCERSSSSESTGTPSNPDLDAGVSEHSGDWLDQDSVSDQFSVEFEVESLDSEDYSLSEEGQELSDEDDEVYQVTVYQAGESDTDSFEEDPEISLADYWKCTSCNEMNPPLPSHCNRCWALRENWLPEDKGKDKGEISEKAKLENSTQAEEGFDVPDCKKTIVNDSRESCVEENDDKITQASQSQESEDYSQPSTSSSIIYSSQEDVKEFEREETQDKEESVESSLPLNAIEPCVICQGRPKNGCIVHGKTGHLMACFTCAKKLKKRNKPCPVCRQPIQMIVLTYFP
#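 Timing – 2 h compound exposure at 37 °C · Assay system – mammalian cells stably expressing self-ubiquitinating, self-degrading MDM2 E3–luciferase fusion · Amount – 2000 cells seeded into each well · Measure – % luminescence enhancement versus blank-corrected plate control mean · Measured by – SteadyLite luminescence, 15 min reagent step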
# FP interf 140K: fluorescence polarization interference in PKD1 assay, artefact control for PKD1 inhibitor project, biochemical, 140K library. shares compounds with PKD1 inh. PKD1 FP assay interference counter-screen. inhibition, % at 10 µM. 85 tested, under 10 active. AID 1315, 2008; call rule not given here
# ROMK retest: ROMK channel modulator hit retest, confirmation, cell-based, thallium flux, duplicate, resupplied hits | 3,000 compounds, 54% hits | normalized thallium flux (F/F0 slope) at 10 µM | fluorescence ratio; stronger effect = lower value | AID 1917, 2009 | shares compounds with ROMK primary;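 active = Flux at 10 µM at least 3 SD below or above vehicle control mean in one or both replicates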
# Starred values were filed as active, the others as inactive; i = inactive; ? = inconclusive; nt = no result shown.
SMILES,PKD1 inh,ROMK primary,Cl transport mod,Arbovirus inh,m-calpain inh,Mdm2 ligase inh,FP interf 140K,others
CCc1cc2ccc(C)cc2nc1SCC(=O)Nc1c[nH]c(=O)[nH]c1=O,-6,0.76,0.57,5,13,-5,nt,
CCCCn1c(=O)[nH]c2nc3cc(N)ccc3nc2c1=O,60*,nt,i,-19,-16,-7,7,
Cc1cc(N=CC2=C(O)CC(C)(C)CC2=O)no1,60*,0.0045,nt,5,-9,-2,-4,
CCNC(=O)c1ccccc1NC(=O)c1cccc(S(=O)(=O)N2CCC(C)CC2)c1,-1,nt,-0.5,-16,14,-9,nt,ROMK retest=0.072
COc1ccc(/C=N/NC(=S)Nc2cccc(C(=O)O)c2)cc1,-10,0.0012,-0.15,-2,7,-18,nt,
CCCNC(=O)CN(c1ccc(F)cc1)S(=O)(=O)c1ccc2c(c1)OCCO2,56*,nt,0.17,10,11,-9,-14,
Cc1cc(C)n(-c2nc(NCCN(C)C)c3c4c(sc3n2)CCCC4)n1,nt,nt,1,nt,3,-10,nt,ROMK retest=?
COc1cccc(OCC(=O)NNC(=O)c2cccs2)c1,-6,0.95,0.38,-4,9,-4,nt,
Cc1cc(N)n(Cc2cccs2)n1,-6,nt,nt,-6,17,6,nt,
Cc1c(N/N=C(\C#N)C(=O)c2ccc(Cl)cc2)c(=O)n(-c2ccccc2)n1C,62*,-1.1,0.29,-32,27,11,15,
Cn1c(=O)c(NCCO)c2c3c(cccc31)C(=O)c1ccccc1-2,144*,nt,i,8,-22,1,100*,
Cc1c(C(=O)N/N=C/c2ccc(O)c(Br)c2)sc(N)c1C#N,76*,-0.5,-0.59,-14,-21,-4,-17,
O=C(COC(=O)c1cc(-c2ccc(F)cc2)nc2ccccc12)NCC1CCCO1 (stereo unspecified),1,-4.4*,-0.69,9,13,-5,nt,ROMK retest=0.066*
CCOc1cccc(C2C(C(=O)c3ccc(C)o3)=C(O)C(=O)N2c2nccs2)c1 (stereo unspecified),88*,-5.4*,-2.2,-7,-98,-17,71*,ROMK retest=0.038*
CCc1ccc(/C=C2\Oc3cc(OC(=O)N4CCOCC4)ccc3C2=O)cc1,-5,0.11,0.74,-3,-10,4,nt,
Cn1c(OCc2cccnc2)nc2c1c(=O)n(Cc1ccc(Br)cc1)c(=O)n2C,97*,-0.14,-2,8,6,nt,-4,
O=C(c1cc(Sc2cccc(Cl)c2)nc2ccccc12)N1CCN(c2ccccn2)CC1,-3,-0.82,0.11,-4,0,4,nt,ROMK retest=0.078
COC(=O)c1cccc2c1-c1ccccc1/C2=N/O,70*,0.28,-1.1,4,-14,-12,-19,
O=C1c2ccccc2-c2onc3ccc(NCc4ccco4)c1c23,60*,nt,i,-23,-8,-23,6,
CCOC(=O)N1CCC(NS(=O)(=O)c2cc(Br)cc3c2N(C(=O)CC)CC3)CC1,66*,0.48,0.49,0,-9,-10,-18,
O=C(O)COc1ccc(F)cc1Br,nt,nt,2,nt,0,-15,nt,
O=C(Nc1ccccc1Cl)ON=C1c2ccccc2-c2ccccc21,61*,-0.67,0.063,4,5,-10,-11,
Cc1ccc2c(c1)nnn2C1CCN(S(=O)(=O)c2ccc3ccccc3c2)CC1,4,nt,-1.6,1,-55,6,nt,
COC(=O)c1[nH]c2cc(OC)c(OC)cc2c1NC(=O)c1cccc(OC)c1,-3,nt,nt,-25,-43,nt,nt,
CC(=O)NC(Cc1cccc(F)c1)C(=O)NC1CCN(c2nnnn2-c2ccccc2)CC1 (stereo unspecified),1,-0.00032,-0.68,16,-26,-6,nt,
SMILES,PKD1 inh,ROMK primary,Cl transport mod,Arbovirus inh,m-calpain inh,Mdm2 ligase inh,FP interf 140K,others
Cc1nc(C/C(=N\N)c2ccc(O)cc2O)cs1,7,0.36,-0.67,6,-16,4,nt,
CCOc1ccc2noc3c2c1C(=O)c1ccccc1-3,97*,nt,nt,-16,-7,4,62*,
CC(=O)Nc1ccc2c(c1)c1ccccc1n2C(C)=O,59*,nt,-0.86,-4,1,7,-13,
COc1ccc(N2C(=O)N(Cc3ccc(C)cc3)c3ccccc3S2(=O)=O)cc1,-1,0.27,-1.4,2,50*,-17,nt,
COc1ccccc1C1C([N+](=O)[O-])=CC([N+](=O)[O-])=CN1C (stereo unspecified),-1,-5*,-4.9,-5,5,-2,nt,ROMK retest=0.055*
O=C(Nc1cccc([N+](=O)[O-])c1)C12CC3CC(C1)CC(n1cnc([N+](=O)[O-])n1)(C3)C2,62*,nt,-0.017,-4,25,-4,0,
O=C(Nc1ccsc1C(=O)NC1CC1)c1ccccc1,50*,nt,nt,8,20,-4,-10,
COc1ccc(NC(=S)N/N=C2/CCCc3c(C)cc(C)cc32)cc1,3,0.14,-1.2,-9,-17,-15,nt,
Cc1[nH]n(-c2ccc(Br)cc2)c(=O)c1C=Nc1ccc(S(=O)(=O)Nc2nccs2)cc1,-4,nt,0.62,-4,20,-7,nt,ROMK retest=0.086
Cc1cc(C(=O)N2CCC(C(=O)O)CC2)c(C)o1,nt,nt,-0.00038,nt,-11,-9,nt,
CCCN1CCN(CCCNC(=O)c2cc3c(=O)[nH]c4ccccc4c3s2)CC1,-7,-3.8*,-1.2,-6,-286,nt,nt,ROMK retest=0.059*
C=CCNC(=O)NC(=O)COC(=O)/C(C#N)=C/c1ccc(OC)cc1,-1,1.4,-1.7,-5,14,-4,nt,
COc1cccc(NC(=O)COC(=O)c2nc(Cl)ccc2Cl)c1,-4,0.37,-0.45,3,-25,2,nt,
N#C/C(=C\c1ccccc1OCc1ccc(C(=O)O)cc1)C(=O)Nc1ccc(O)cc1,10,0.22,0.94,-10,-50,-24,nt,
CC1CCCC(C)N1C(=O)Cn1cc(/C=C2/C(=O)Nc3ccccc32)c2ccccc21 (stereo unspecified),51*,-2.2,nt,-3,-143,8,-8,

# Bioassay records deposited in PubChem BioAssay by several laboratories.
